From paper PMC6989153 (Molecular pharmaceutics, 2019)
Read-outs that look alike come from different tables or passages of the source.

Legend:
LDL = experiment: Native gel electrophoresis of APC analogs in human plasma, LDL band; format: in vitro ADME; conditions: incubated 4 hrs at 37°C, means ± SEM
How it was run: (§1)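 Fresh, unfrozen human plasma was incubated with test compound (100nM) with shaking for 4 h at 37°C. Samples in sample buffer were run on non-denaturing Tris-glycine gels at a common voltage and duration. Band position and intensity were read by fluorescence imaging or by radioactivity scanning, followed by Coomassie staining. Standards were mouse albumin, human LDL, human HDL, gamma-globulins, alpha1-acid glycoprotein and fatty acid-free HSA.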

[1] = format: in vivo, nude athymic mice; conditions: for MRT (mean residence time): n=6
How it was run: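 Naive athymic nude mice (20–26 g) on standard chow received test compound by tail-vein injection: fluorescent analogs at 2.6μmol/kg, radioiodinated dose normalized to mass and body weight. Pre-dose blood was taken for background. Serial 10μL maxillary-puncture samples were collected into EDTA (n=6), and levels were read by fluorescence or gamma counting. Non-compartmental analysis gave clearance, AUC, AUMC and mean residence time, normalized to starting dose.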

Log D determination = format: physicochemical; conditions: octanol/water, pH 7.4
How it was run: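 Test compound (radioiodinated, or fluorescent) was added to octanol and equilibrated overnight. An equal volume of distilled water at pH 7.4 was added, and the mixture was rotated at room temperature, protected from light, for 48 h. The phases were separated, and relative concentrations were measured by gamma counting (radioiodinated compound) or by fluorescence plate reader (fluorescent analogs).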

MDA-MB-231 breast cancer [2] = conditions: post-injection, tumor-bearing mice; cited from earlier work
Albumin [3] = target: T1, Albumin (Homo sapiens, UniProt P02768); experiment: Native gel electrophoresis of APC analogs in human plasma, albumin band; format: in vitro ADME; conditions: for Albumin (signal in band on native gel): incubated 4 hrs at 37°C, means ± SEM; for albumin binding: native gel analysis
How it was run: as §1

[4] = target: fatty acid-free human serum albumin (HSA) (Homo sapiens, UniProt P02768); experiment: Equilibrium dialysis; format: binding; conditions: PBS, 37°C
How it was run: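 Fatty acid-free HSA was dissolved in PBS and loaded into a rapid equilibrium dialysis chamber, with PBS in the collection well. The device was shaken at 37°C, and small aliquots were drawn from the collection well over time. Concentration was measured by UV absorbance, or by gamma counting for radioiodinated compound.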

HDL = experiment: Native gel electrophoresis of APC analogs in human plasma, HDL band; format: in vitro ADME; conditions: incubated 4 hrs at 37°C, means ± SEM
How it was run: as §1

Albumin [5] = target: T1, Albumin; experiment: Partitioning in fresh unfrozen human plasma with intralipid, albumin binding; format: in vitro ADME
How it was run: (§2)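 Fresh, unfrozen human plasma was incubated with test compound plus varying intralipid (20% soybean oil, 1.2% egg yolk phospholipids, 2.25% glycerin emulsion), up to 20% v/v. Plasma partitioning runs were shaken for 4 h at 37°C, then ultracentrifuged at […] for 8 h. The layers were separated, and fluorescence (radiance efficiency) or radioactivity was measured in each, expressed as a percentage per fraction.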

lipoprotein fraction = format: in vitro ADME; conditions: human plasma
How it was run: as §2

MDA-MB-231 breast cancer [6] = experiment: Tumor uptake kinetics in tumor-bearing flank xenografts; format: in vivo; conditions: MDA-MB-231 flank xenografts, IVIS fluorescence imaging, three mice
[7] = athymic nude, mouse, whole blood, intravenous
[8] = nude athymic mice, tail-vein injection, normalized to starting dose
[9] = nude athymic mice, tail-vein injection

T1 sequence (P02768 25-609): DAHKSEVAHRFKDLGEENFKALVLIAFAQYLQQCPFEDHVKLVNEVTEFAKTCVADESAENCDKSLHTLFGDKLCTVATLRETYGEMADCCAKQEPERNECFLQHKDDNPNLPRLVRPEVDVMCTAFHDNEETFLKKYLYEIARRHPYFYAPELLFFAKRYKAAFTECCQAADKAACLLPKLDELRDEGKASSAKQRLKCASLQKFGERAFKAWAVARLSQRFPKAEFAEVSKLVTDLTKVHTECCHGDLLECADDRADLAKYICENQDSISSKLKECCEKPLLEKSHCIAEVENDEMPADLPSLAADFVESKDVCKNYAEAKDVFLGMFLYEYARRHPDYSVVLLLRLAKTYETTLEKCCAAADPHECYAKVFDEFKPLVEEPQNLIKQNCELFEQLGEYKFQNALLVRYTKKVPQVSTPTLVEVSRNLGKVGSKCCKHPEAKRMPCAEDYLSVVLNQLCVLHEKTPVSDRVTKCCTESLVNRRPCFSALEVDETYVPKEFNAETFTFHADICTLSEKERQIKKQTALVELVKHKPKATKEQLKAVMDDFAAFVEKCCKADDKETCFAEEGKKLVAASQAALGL
Chain of fatty acid-free human serum albumin (HSA) (P02768 25-609): as above

Row | SMILES | LDL (signal in band on native gel) (LDL) | AUC [1, 8] | AUMC [1, 8] | Clearance [1, 8] | Albumin (signal in band on native gel) (Albumin [3]) | albumin binding (Albumin [3]) | HDL (signal in band on native gel) (HDL) | MRT (mean residence time) [1, 9] | CL [1, 8] | further results
1 | C[N+](C)(C)CCOP(=O)([O-])OCCCCCCCCCCCCCCCCCCc1ccc(I)cc1 [NM404, 18-(p-Iodophenyl)octadecylphosphocholine] | 4.60 ± 0.28 | 43.66 h | 4333.63 hr^2 | 0.02 h⁻¹ | 79.99 ± 0.22 | 79.99% | 15.42 ± 0.41 |  |  | Clearance [1, 7]: 0.333 mL/min; MRT [1, 7]: 99.2 h; logD at 48 h (Log D determination): 2.07; time at which tumor uptake was seen (MDA-MB-231 breast cancer [2]): 24 h; time of peak tumor uptake (MDA-MB-231 breast cancer [2]): 72 h; binding to fatty acid-free human serum albumin [4]: 96%
2 | C[N+](C)(C)CCOP(=O)([O-])OCCCCCCCCCCCCCCCCCCc1ccc(C2=C3C=CC=[N+]3[B-](F)(F)n3cccc32)cc1 [compound 1501, 18-[p-(4,4-difluoro-4-bora-3a,4a-diaza-s-indacene-8-yl)-phenyl]-octadecyl phosphocholine] | 7.11 ± 0.41 | 159.64 h | 37686.99 hr^2 | 0.01 h⁻¹ | 82.64 ± 1.62 | 82.64% | 10.25 ± 1.25 | 236.07 h | 0.01 L/h | albumin-binding percentage (Albumin [5]; 20% intralipid): 79.32%; albumin-binding percentage (Albumin [5]; no intralipid): 85.93%; lipoprotein percentage of fluorescence intensity (lipoprotein fraction; 20% v/v intralipid): 14.40%; lipoprotein percentage of fluorescence intensity (lipoprotein fraction; no intralipid): 7.33%
3 | CN1/C(=C/C=C2\CCCC(/C=C/C3=[N+](C)c4ccccc4C3(C)C)=C2c2ccc(CCCCCCCCCCCCCCCCCCOP(=O)(O)OCC[N+](C)(C)C)cc2)C(C)(C)c2ccccc21 [compound 1502, 1,3,3-trimethyl-2-[(E)-2-[(3E)-3-(2-[(2E)-1,3,3-trimethyl-2,3-dihydro-1H-indol-2-ylidene]ethylidene}−2-[4-(18-([2-(trimethylazaniumyl)ethylhosphonato]oxy)octadecyl)phenyl]cyclohex-1-en-1-yl]ethenyl]-3H-indol-1-ium] | 9.21 ± 0.86 | 13.16 h | 446.66 hr^2 | 0.08 h⁻¹ | 69.88 ± 3.32 | 69.88% | 20.90 ± 2.57 | 33.95 h | 0.08 L/h | time at which uptake into the cancer was first seen (MDA-MB-231 breast cancer [6]): 4.5 h; time of peak tumor uptake (MDA-MB-231 breast cancer [6]): 24 h
